Screening data: PubChem, several laboratories
HTR5A inv ag: HTR5A inverse agonists in luminescence cell assay, primary screen, counter-screen for OPRM1-OPRD1 heterodimer inverse agonist project, full-deck HTS; AID 504634, 2011; HTR5A cell line, inverse agonism; 5-hydroxytryptamine receptor 5A (Homo sapiens), P47898; inhibition, % at 9.3 µM; 0.083% of 340,000 active; in the data active = inhibition mostly above about 23%, no sharp cut-off; inactive = mostly below about 18%
MOR-DOR inv ag: inverse agonists of MOR-DOR heterodimerization, primary screen, cell-based, luminescence | cell-based MOR-DOR heterodimer luminescence, inverse agonism | inhibition, % at 9.3 µM | 0.21% of 340,000 active; in the data active = inhibition above about 22%, passing the limit was not always enough
DAGLB inh: DAGLB lipase inhibitors, primary screen, biochemical, fluorescence, HTS; Diacylglycerol lipase-beta (Homo sapiens), Q8NCG7; HEK293T DAGLB membrane lysate, EnzChek fluorogenic substrate; 0.059% of 340,000 active; inhibition, % at 5.17 µM; in the data active = inhibition above about 34%
Target sequence (Q8NCG7 whole entry, looked up): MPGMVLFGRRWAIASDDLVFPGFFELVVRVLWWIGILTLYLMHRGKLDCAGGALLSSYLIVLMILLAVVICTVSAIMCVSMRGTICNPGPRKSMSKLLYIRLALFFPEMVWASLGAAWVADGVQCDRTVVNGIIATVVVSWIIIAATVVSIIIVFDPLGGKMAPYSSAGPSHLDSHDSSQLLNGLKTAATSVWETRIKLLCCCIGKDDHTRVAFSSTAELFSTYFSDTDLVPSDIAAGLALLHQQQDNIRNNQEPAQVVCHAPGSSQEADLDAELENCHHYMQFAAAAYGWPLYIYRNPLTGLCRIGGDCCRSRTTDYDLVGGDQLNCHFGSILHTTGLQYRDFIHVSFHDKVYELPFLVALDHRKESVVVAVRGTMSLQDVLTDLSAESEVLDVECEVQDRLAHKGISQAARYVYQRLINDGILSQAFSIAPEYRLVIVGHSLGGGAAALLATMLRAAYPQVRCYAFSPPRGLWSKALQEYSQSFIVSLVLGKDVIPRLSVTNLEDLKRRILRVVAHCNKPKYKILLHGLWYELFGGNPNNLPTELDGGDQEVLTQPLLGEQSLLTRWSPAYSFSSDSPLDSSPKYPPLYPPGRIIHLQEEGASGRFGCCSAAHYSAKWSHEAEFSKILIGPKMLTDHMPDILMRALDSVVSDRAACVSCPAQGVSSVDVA
OPRM1-OPRD1 ag: agonists of OPRM1-OPRD1 heterodimerization, primary screen, cell-based, luminescence. activation, % at 9.3 µM. 0.3% of 340,000 active. cells; in the data active = activation above about 18%
HTR5A ag: HTR5A agonists in luminescence cell assay, primary screen, counter-screen for OPRM1-OPRD1 heterodimer agonist project, full-deck HTS; 5-hydroxytryptamine receptor 5A (Homo sapiens), P47898; cell-based; activation, % at 9.3 µM; 0.61% of 340,000 active; AID 504692, 2011; in the data active = activation mostly above about 9.5%, no sharp cut-off; inactive = mostly below about 7.6%
Arrestin-AP2 inh: inhibitors of beta-arrestin/AP2 binding, primary screen, biochemical, GPCR trafficking, flow cytometry | beta-arrestin 1 C-terminal peptide binding to AP2 beta2-adaptin appendage (human) | FITC-arrestin peptide / GST-AP2 beads; AP2 beta2 appendage carries R879A mutation | inhibition, % at 10 µM | 0.31% of 340,000 active | AID 504490, 2011;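 active = inhibition above a set limit, near 3 SD of compounds lacking own fluorescence, cut at about 54% in these data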
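System: GST-AP2 R879A glutathione beads. Medium: PBS with 0.05% Tween 20 and 0.1% BSA. Also added: FITC-arrestin peptide, 50 nM. Incubation: 12 min plus 1 h, RT. Measured by: high-throughput flow cytometry of beads, ex 488, em 535 nm. Evaluation: percent drop in bead-associated FITC signal.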
Arr-AP2 CP1: inhibitors of arrestin peptide binding to AP2, confirmation, biochemical, cherry pick 1, flow cytometry beads | GST-AP2 beads, FITC arrestin peptide binding; GST-fused beta2-adaptin appendage, R879A mutant | inhibition, % at 10 µM | shares compounds with Arrestin-AP2 inh | 2% of 1,300 active;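 active = inhibition above a set limit, roughly 3 SD of non-fluorescent compound noise, cut at about 38% in these data; inactive = inhibition at or below that limit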;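 also: loss of bead fluorescence from 50 nM FITC arrestin peptide bound to appendage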
GST GSH counter: GST-fluorescein capture on glutathione beads, confirmation, artefact control for arrestin-AP2 inhibitor project, biochemical, cherry pick 1, flow cytometry; 2% of 1,300 active; GST-fluorescein binding to GSH beads, fluorescence, counter-screen; AID 588338, 2011; inhibition, % at 10 µM; shares compounds with Arrestin-AP2 inh;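 active = inhibition above 50%, about 3 SD of the inhibition seen with non-fluorescent compounds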;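 also: fluorescein maleimide labelled GST captured on 4 micron glutathione beads; higher means more loss of bead fluorescence from quenching or blocked binding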
Large screens that a line does not name were inactive (follow-up assays come after a bar, where shown). This is a sample that favours compounds with a hit; in the whole collection about 1.4% have one here.

CC1=C(C(=O)Nc2ccccc2)C(c2ccncc2)C(C#N)=C(SCC(=O)NC2CC2)N1 (stereo unspecified)	none
O=C(CCNC(=O)N1CC(=O)Nc2ccccc21)NCc1ccccc1	none (no result: HTR5A inv ag, MOR-DOR inv ag, OPRM1-OPRD1 ag, HTR5A ag, Arrestin-AP2 inh)
CN(C)c1ccc(/C=N/NC(=O)c2ccccc2O)o1	none
CC1N=C(SCC(=O)c2ccc(F)cc2)N2C(C)N=C(SCC(=O)c3ccc(F)cc3)N12 (stereo unspecified)	none (no result: HTR5A inv ag, MOR-DOR inv ag, OPRM1-OPRD1 ag, HTR5A ag, Arrestin-AP2 inh)
Cc1cc(C)c2sc(N(CCCN(C)C)C(=O)c3ccc(S(=O)(=O)N4CCCc5ccccc54)cc3)nc2c1	none
Cn1c(N)c(C(=O)CSc2ccccn2)c(=O)n(C)c1=O	none
Cc1nn(-c2ccc(F)cc2)c(Cl)c1/C=C/C(=O)OCC(=O)Nc1c(F)c(F)c(F)c(F)c1F	Arrestin-AP2 inh 104.1 | Arr-AP2 CP1 inactive | GST GSH counter inactive
Cc1nc(SCC(=O)NC2(C#N)CCCC2)n(CC(C)C)c1C	none
COc1ccccc1CC(Cc1nc2ccccc2[nH]1)c1nc2ccccc2[nH]1 (stereo unspecified)	none
CC1CCCN(CCCNC(=O)c2ccc3c(c2)N(Cc2ccccc2F)C(=O)c2ccccc2S3(=O)=O)C1 (stereo unspecified)	Arrestin-AP2 inh 58.9 | Arr-AP2 CP1 inactive | GST GSH counter inactive
O=C(COC(=O)c1cccnc1)Nc1ccccc1	none
CC(=O)N/N=C\c1cccc(OC/C=C/c2ccccc2)c1	Arrestin-AP2 inh 58.0 | Arr-AP2 CP1 inactive | GST GSH counter inactive
COc1ccc2c(=O)c(-c3cnn(-c4ccccc4)c3)c(C)oc2c1	none
COc1cccc(-c2nc(NCc3ccccc3)c3ccccc3n2)c1O	none
COc1cccc(CNC(C)C(=O)Nc2ccc3c(c2)OCCO3)c1 (stereo unspecified)	none
O=C(O)C(CCC(C(=O)O)c1ccccc1)c1ccccc1 (stereo unspecified)	none
C=CCC1CCCCC1=C(C#N)c1ccccc1 (stereo unspecified)	none (no result: HTR5A inv ag, MOR-DOR inv ag, OPRM1-OPRD1 ag, HTR5A ag, Arrestin-AP2 inh)
O=C(OCc1ccccc1)N1CCC2CC1c1cc(-c3cc4ccccc4o3)ccc12 (stereo unspecified)	none (no result: HTR5A inv ag, MOR-DOR inv ag, OPRM1-OPRD1 ag, HTR5A ag, Arrestin-AP2 inh)
CCOC(=O)C1(CC2CCCCO2)CCN(Cc2nccn2-c2cccc(C)c2)CC1 (stereo unspecified)	none
COc1ccc(N2CCN(C(=O)CSc3nnc(C4CC4)n3C3CC3)CC2)cc1	none (no result: HTR5A inv ag, MOR-DOR inv ag, OPRM1-OPRD1 ag, HTR5A ag, Arrestin-AP2 inh)
O=S(=O)(c1ccc(NC(=S)NC23CC4CC(CC(C4)C2)C3)cc1)N1CCCCC1	none (no result: HTR5A inv ag, MOR-DOR inv ag, OPRM1-OPRD1 ag, HTR5A ag, Arrestin-AP2 inh)
CCc1ccc(NS(=O)(=O)c2ccc(OC)c3ncccc23)cc1	none
CC1C(=O)N(Cc2cn(Cc3ccco3)nn2)CCS(=O)(=O)N1Cc1ccc(-c2ccc(Cl)cc2)cc1 (stereo unspecified)	none (no result: HTR5A inv ag, MOR-DOR inv ag, OPRM1-OPRD1 ag, HTR5A ag, Arrestin-AP2 inh)
Cn1c(N)c(C(=O)COC(=O)c2ccccc2C(=O)c2ccccc2)c(=O)n(C)c1=O	none
CC1=CC(C)C(=O)N(C)C(C)=C1 (stereo unspecified)	none (no result: HTR5A inv ag, MOR-DOR inv ag, OPRM1-OPRD1 ag, HTR5A ag, Arrestin-AP2 inh)
CNCCOc1ccccc1-c1ccccc1	none
CCN(c1ccccc1)c1nc(Cl)nc2c1cnn2C	none
